Test results reported in paper PMC5259643 (Journal of Veterinary Internal Medicine, 2017).
Read-outs that look alike come from different tables or passages of the source.

Key:
[1] = Laryngoscopy with doxapram stimulation in dogs with brachycephalic syndrome; type: in vivo
[2] = Management of Addisonian crisis; type: in vivo, dogs; details: for outcome: HSS CRI 0.3 to 0.625 mg/kg/h (n = 7), dexamethasone IV 0.05 to 0.3 mg/kg (n = 8)
[3] = ref previously reported data; cited from earlier work
[4] = Transcutaneous ICG plasma disappearance rate; type: in vivo, dogs
Summary of the method: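 Healthy dogs received indocyanine green 0.5 mg/kg IV daily on three days. The plasma disappearance rate was read transcutaneously with a monitor probe, and the intrasubject coefficient of variation was calculated from the daily values.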

[5] = target: Steroidogenic factor‐1 (SF‐1) (Canis lupus familiaris, UniProt A0A5K7W231); experiment: Cortisol and mRNA in normal canine primary adrenocortical cell suspensions; type: cell-based, dogs; details: 10^‐8 to 10^‐5 M
Chain of Steroidogenic factor‐1 (SF‐1) (A0A5K7W231 1-461): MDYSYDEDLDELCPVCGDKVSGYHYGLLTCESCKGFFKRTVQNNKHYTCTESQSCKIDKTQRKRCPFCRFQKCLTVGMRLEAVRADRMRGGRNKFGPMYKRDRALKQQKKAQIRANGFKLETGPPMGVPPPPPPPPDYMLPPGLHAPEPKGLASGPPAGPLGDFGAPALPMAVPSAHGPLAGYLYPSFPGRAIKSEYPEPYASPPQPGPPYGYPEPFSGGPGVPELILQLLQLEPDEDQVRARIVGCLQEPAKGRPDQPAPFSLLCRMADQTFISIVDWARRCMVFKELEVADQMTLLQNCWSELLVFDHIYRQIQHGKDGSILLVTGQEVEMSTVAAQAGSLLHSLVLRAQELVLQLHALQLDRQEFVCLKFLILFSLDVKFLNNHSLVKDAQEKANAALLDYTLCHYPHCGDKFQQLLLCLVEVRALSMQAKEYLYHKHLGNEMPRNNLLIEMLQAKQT
Summary of the method: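 Primary adrenocortical cells from normal canine adrenals were cultured as suspensions, with synthetic ACTH added to mimic hypercortisolism. Cells were exposed to SF-1 inverse agonists, with a DMSO vehicle control. Cortisol was measured in the culture media. RT-qPCR gave relative mRNA expression of steroidogenic enzymes, SF-1 and MC2R.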

[6] = Hypothyroidism after low‐dose radioiodine in hyperthyroid cats; type: in vivo; details: 30 hypothyroid cats supplemented
Summary of the method: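 Hyperthyroid cats successfully treated with low-dose 131I (n = 569) had serum T4 and TSH measured at 1, 3, 6, 12 and ≥18 months after treatment. Cats that developed high TSH were classed as overtly hypothyroid if T4 was low, or subclinically hypothyroid if T4 was normal.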

feline liver organoids = experiment: Lipid accumulation in liver organoids exposed to free fatty acids; type: cell-based, cats; details: LD540, flow cytometry
Summary of the method: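 Feline liver organoids were incubated with vehicle or free fatty acids and stained with the lipophilic dye LD540. Fluorescence was quantified by flow cytometry. β-oxidation of excess fatty acids was probed with a CPT-1 inhibitor and with L-carnitine supplementation.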

[7] = Sedation of dogs with stage B2 MMVD; type: in vivo
Leishmania infantum = experiment: Randomized allopurinol‐controlled trial in dogs with clinical leishmaniosis; type: in vivo; details: bone marrow; with MGA
[8] = target: T1, serum angiotensin‐converting enzyme (ACE) (Canis lupus familiaris, UniProt A0A8I3S3I6); experiment: Serum ACE activity after benazepril with or without pimobendan; type: in vivo, dogs; details: for serum ACE activity versus baseline: days 1 and 15
T1 sequence (A0A8I3S3I6 31-1241): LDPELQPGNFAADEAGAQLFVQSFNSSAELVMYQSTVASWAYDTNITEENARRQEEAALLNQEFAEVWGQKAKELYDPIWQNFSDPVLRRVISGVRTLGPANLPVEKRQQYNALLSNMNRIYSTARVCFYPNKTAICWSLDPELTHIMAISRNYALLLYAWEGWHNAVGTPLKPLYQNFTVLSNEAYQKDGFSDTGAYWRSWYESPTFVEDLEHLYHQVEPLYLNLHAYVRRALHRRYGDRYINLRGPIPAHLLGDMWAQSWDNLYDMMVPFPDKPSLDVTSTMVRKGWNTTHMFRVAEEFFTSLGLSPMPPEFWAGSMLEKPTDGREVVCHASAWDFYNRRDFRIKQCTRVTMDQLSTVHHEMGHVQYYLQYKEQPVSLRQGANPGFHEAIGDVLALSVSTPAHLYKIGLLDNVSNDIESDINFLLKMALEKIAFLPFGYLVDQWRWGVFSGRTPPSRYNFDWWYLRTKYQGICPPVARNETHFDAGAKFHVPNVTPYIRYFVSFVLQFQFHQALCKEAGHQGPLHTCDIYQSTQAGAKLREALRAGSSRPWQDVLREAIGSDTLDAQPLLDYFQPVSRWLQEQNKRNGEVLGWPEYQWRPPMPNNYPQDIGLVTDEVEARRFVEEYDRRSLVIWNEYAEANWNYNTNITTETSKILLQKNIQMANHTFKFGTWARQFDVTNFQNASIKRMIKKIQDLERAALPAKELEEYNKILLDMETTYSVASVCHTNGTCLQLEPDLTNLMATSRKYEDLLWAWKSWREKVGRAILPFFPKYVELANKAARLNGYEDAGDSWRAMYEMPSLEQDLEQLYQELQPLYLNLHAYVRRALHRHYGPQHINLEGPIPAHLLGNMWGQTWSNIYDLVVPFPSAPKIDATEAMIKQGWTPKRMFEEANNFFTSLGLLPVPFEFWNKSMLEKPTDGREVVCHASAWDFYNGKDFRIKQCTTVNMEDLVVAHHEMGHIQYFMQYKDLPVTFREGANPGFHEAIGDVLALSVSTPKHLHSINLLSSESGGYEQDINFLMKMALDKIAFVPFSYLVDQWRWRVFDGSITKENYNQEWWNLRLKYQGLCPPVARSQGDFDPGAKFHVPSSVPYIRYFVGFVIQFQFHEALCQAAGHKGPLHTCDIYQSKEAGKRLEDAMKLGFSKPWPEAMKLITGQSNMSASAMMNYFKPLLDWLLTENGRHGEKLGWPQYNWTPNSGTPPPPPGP
Summary of the method: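 In a prospective, randomised, parallel-group design, 48 healthy beagles were split into four groups: placebo twice daily; benazepril 0.5 mg/kg once each morning; benazepril 0.25 mg/kg twice daily; or benazepril 0.25 mg/kg plus pimobendan 0.125 mg/kg, both twice daily. Dosing was oral for 15 days. Serum ACE was assayed radio-enzymatically at baseline, at 12 post-dose times on day 1, and on day 15 (steady state).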

E.Coli = experiment: Cat with E.coli associated granulomatous colitis; type: in vivo
[9] = test system: bacteria isolated from urinary cultures; experiment: Urine culture sensitivity in dogs with DM and/or HAC; type: cell-based
[10] = test system: Aelurostrongylus abstrusus; Angiostrongylus vasorum; experiment: Lungworm infection in cats and dogs in Rome treated with fenbendazole; type: in vivo
Summary of the method: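 Animals were diagnosed by faecal testing, BAL, lung cytology or post mortem. All received fenbendazole 50 mg/kg for 3 weeks, with further therapy according to clinical status; outcome was recorded.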

[11] = dogs with HAC; ref other studies; cited from earlier work
Troglostrongylus brevior = experiment: Anthelmintic treatment of feline lungworm infection; type: in vivo, cats; details: single administration; moxidectin n = 2, emodepside n = 1
T. brevior/A. abstrusus = experiment: Anthelmintic treatment of feline lungworm infection; type: in vivo, cats; details: five of six cats
Summary of the method: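 Cats with natural Troglostrongylus brevior/Aelurostrongylus abstrusus co-infection were treated with one of: single topical emodepside (n = 1), single oral milbemycin oxime (n = 2), or moxidectin given two (n = 2) or three (n = 1) times. Clinical course and time to recovery were followed.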

[12] = Simvastatin in dogs with hyperlipidemia; type: in vivo; details: three months; n = 5; range 181–399
[13] = Oral torasemide in cats with CHF; type: in vivo
Summary of the method: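 Cats with CHF, previously on furosemide (median 6 mg/kg/24 h), were switched to oral torasemide. The median starting dose was 0.5 mg/kg/24 h (range 0.1–0.75), given once daily or split twice daily. Renal values and potassium were rechecked at follow-up.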

[14] = Cortisol monitoring in dogs with hyperadrenocorticism on trilostane; type: in vivo
Summary of the method: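 Multicentre open-label prospective study in dogs with hyperadrenocorticism on trilostane. Serum cortisol was measured pre-trilostane, 3 h post-trilostane, and 1 h post-ACTH stimulation.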

[15] = Echocardiography, blood pressure and heart rate before and after sedation; type: in vivo, cats; details: ten minutes after sedation
Capillaria aerophila = experiment: Anthelmintic treatment of feline lungworm infection; type: in vivo, cats; details: single administration, one cat

## CCN1CC(CCN2CCOCC2)C(c2ccccc2)(c2ccccc2)C1=O.Cl (stereo not drawn) [Dxp, doxapram hydrochloride]
[1]; after 1.1 mg/kg IV, before 1.64 [0–3], P < 0.001, 26 dogs
  mean degree of laryngeal collapse (0 to 3): 1.07 [0–3]
[1]; after injection
  laryngeal abduction: significant abduction of laryngeal cartilages could be observed in all dogs

## C[C@]12CCC(=O)C=C1CC[C@@H]1[C@@H]2[C@@H](O)C[C@@]2(C)[C@H]1CC[C@]2(O)C(=O)COC(=O)CCC(=O)O [HSS, hydrocortisone sodium succinate]
[2]
  outcome: all patients surviving to discharge
[2]; group A (HSS) versus group B (dexamethasone), P = 0.0424
  median time for Na+ concentration to normalise: significantly shorter in group A compared to group B

## CC1(C)C(/C=C/C=C/C=C/C=C2\N(CCCCS(=O)(=O)O)c3ccc4ccccc4c3C2(C)C)=[N+](CCCCS(=O)(=O)[O-])c2ccc3ccccc3c21 [ICG, Indocyanine green]
[3]
  mean ICG‐PDR: 7.79 ± 3.3 %/min
[4]; day one, 0.5 mg/kg IV, six healthy Beagles, transcutaneous
  mean ICG‐PDR: 7.8 ± 3.4 %/min
[4]; day three
  mean ICG‐PDR: 7.9 ± 2.6 %/min
[4]; day two
  mean ICG‐PDR: 8.8 ± 3.7 %/min
[4]; dog, in vivo
  highest individual %CV: 52.5%
[4]; three consecutive days
  mean intrasubject %CV of ICG‐PDR: 35.9 ± 16.8%

## CCOC(=O)C(C)Oc1cccc2c(=O)n(CC(=O)Nc3ccc4c(c3)OCCO4)ccc12 (stereo not drawn) [IsoqA]
[5]
  effect on cortisol production: no significant effect on cortisol production

## N[C@@H](Cc1cc(I)c(Oc2cc(I)c(O)c(I)c2)c(I)c1)C(=O)O [Levothyroxine]
[6]
  serum TSH and creatinine: significantly decreased both serum TSH and creatinine concentrations

## C[N+](C)(C)C[C@H](O)CC(=O)[O-] [L‐carnitine]
Feline liver organoids
  lipid accumulation under excess FFA: attenuated

## Cc1cccc(C(C)c2cnc[nH]2)c1C (stereo not drawn) [M group, medetomidine]
[7]; T1, 30 minutes after medetomidine, n = 8 per group
  regurgitant jet area (ARJ/LAA): significantly decreased
[7]; T1, P < 0.05
  body weight‐indexed LVIDs: increased
  shortening fraction: decreased

## Oc1ncnc2[nH]ncc12 [allopurinol]
Leishmania infantum
  parasite load by RT‐QPCR: significantly reduced parasite load

## CCOC(=O)[C@H](CCc1ccccc1)N[C@H]1CCc2ccccc2N(CC(=O)O)C1=O [benazepril]
[8]; group B, 0.5 mg/kg once daily PO
  serum ACE activity versus baseline: significant reductions in serum ACE activity compared to baseline
[8]; group C, 0.25 mg/kg twice daily PO
  serum ACE activity versus baseline: significant reductions in serum ACE activity compared to baseline
[8]; non‐inferiority shown
  0.25 mg/kg twice daily compared to 0.5 mg/kg once daily: equivalent inhibition of serum ACE activity

## C[C@@H]1C[C@H]2[C@@H]3CCC4=CC(=O)C=C[C@]4(C)[C@@]3(F)[C@@H](O)C[C@]2(C)[C@@]1(O)C(=O)CO [dexamethasone]
[2]
  outcome: all patients surviving to discharge

## CCN1CCN(c2cc3c(cc2F)c(=O)c(C(=O)O)cn3C2CC2)CC1 [enrofloxacin]
E.Coli; 5 mg/kg SID for 6 weeks, one cat
  clinical response: complete resolution of clinical signs
E.Coli; to date
  remission sustained: 4 months
[9]
  bacterial resistance: 38%

## CCOC(=O)[C@@]1(CCCCCCOc2ccc(Cl)cc2)CO1 [etomoxir]
Feline liver organoids
  lipid accumulation under excess FFA: enhanced

## COC(=O)Nc1nc2ccc(Sc3ccccc3)cc2[nH]1 [fenbendazole]
[10]; 50 mg/kg for 3 weeks plus other therapy, 21 dogs
  outcome in dogs: Five dogs died; the others recovered
[10]; 50 mg/kg for 3 weeks, 20 cats
  outcome in cats: fully recovered

## Clc1ccc(C(c2ccccc2Cl)C(Cl)Cl)cc1 (stereo not drawn) [mitotane]
[11]
  mean survival time: 985 ± 57 days

## CO/N=C1\C[C@]2(C[C@@H]3C[C@@H](C/C=C(\C)C[C@@H](C)/C=C/C=C4\CO[C@@H]5[C@H](O)C(C)=C[C@@H](C(=O)O3)[C@]45O)O2)O[C@H](/C(C)=C/C(C)C)[C@H]1C [moxidectin]
Troglostrongylus brevior
  time to recovery: 14 to 42 days
T. brevior/A. abstrusus
  time to being healthy: 14 to 42 days

## CCC(C)(C)C(=O)O[C@H]1C[C@@H](C)C=C2C=C[C@H](C)[C@H](CC[C@@H]3C[C@@H](O)CC(=O)O3)[C@H]21 [simvastatin]
[12]
  plasma cholesterol: 298 ± 109.9

## Cc1cccc(Nc2ccncc2S(=O)(=O)NC(=O)NC(C)C)c1 [torasemide]
[13]; in vivo
  main adverse clinical effect: worsening azotaemia
  tolerability: tolerated by this population of cats with CHF
[13]; range 7–177 d, 11 cats
  median survival time after commencing torasemide: 48 days

## C[C@]12CC[C@H]3[C@@H](CC[C@@]45O[C@@H]4C(O)=C(C#N)C[C@]35C)[C@@H]1CC[C@@H]2O [trilostane]
[11]
  mean survival time: 1051 ± 78 days
[14]; 21 dogs, 45 pairs on same dose
  median cortisol pre‐trilostane: 114.0 nmol/L
[14]; dog, in vivo
  median cortisol 1 hour post‐ACTH stimulation: 110.0 nmol/L
[14]; significantly lower than the other two
  median cortisol 3 hours post‐trilostane: 53.5 nmol/L

## dexmedetomidine and buprenorphine
[15]
  IVSd, IVSs, LVPWd, LVPWs, Ao, La/Ao, pulmonic acceleration time: did not differ pre‐ and post‐sedation
[15]; 50 cats, P ≤ 0.022
  LVIDd, LVIDs, RVIDd, LA, pulmonic deceleration time, SBP, DBP, MAP: increased after sedation
[15]; P < 0.0001
  Vmax Ao, Vmax A pulm, FS, AT/DT and HR: decreased after sedation

## eprinomectin
Capillaria aerophila
  outcome: healthy after two weeks
